The results in this text go back to ChEMBL document CHEMBL4842351, “Synthesis and evaluation of novel and potent protease activated receptor 4 (PAR4) antagonists based on a quinazolin-4(3H)-one scaffold” (Eur J Med Chem, 2021).

Activity calls are given as the source filed them.

In data set [1] the test system is Platelet. The data set can be described thus: Antiplatelet activity against collagen-induced human platelet aggregation in platelet in platelet rich plasma assessed as inhibition of platelet aggregation at 10 uM by photo-turbidimetry method. In kind it is functional, cell-based. The procedure, abridged: (§1)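 Human PRP prepared as for the aggregation assay and adjusted to 3×10⁸/mL. Compound preincubated for 5 min at 37 °C, then aggregation triggered by AYPGKF, SFLLRN, collagen, ADP or U46619. Maximum percent inhibition taken from 5 min light-transmittance traces. Mean ± SD, n=3.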

Data set [2] can be described thus: Cytotoxicity against HEK293T cells assessed as cell viability at 1 uM incubated for 48 hrs by CCK-8 assay. In kind it is cell-based, HEK-293T. Particulars: human, read-out: Activity. The procedure, abridged:
(§2)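 HEK293 cells in exponential growth, 4000/well, left to adhere overnight, then exposed to three compound concentrations for 48 h. Equal-volume DMSO served as control. CCK-8 added for 2 h at 37 °C in the dark, absorbance read at 450 nm. Viability = OD sample/OD control × 100; mean ± SD, n=3.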

Data set [3] has as its system Platelet. The data set can be described thus: Antiplatelet activity against ADP-induced human platelet aggregation in platelet in platelet rich plasma assessed as inhibition of platelet aggregation at 10 uM by photo-turbidimetry method. In kind it is functional, cell-based. An outline of the steps: as §1
Data set [4] deals with T1, Proteinase-activated receptor 1 (Homo sapiens, UniProt P25116).
T1 sequence (P25116 whole entry): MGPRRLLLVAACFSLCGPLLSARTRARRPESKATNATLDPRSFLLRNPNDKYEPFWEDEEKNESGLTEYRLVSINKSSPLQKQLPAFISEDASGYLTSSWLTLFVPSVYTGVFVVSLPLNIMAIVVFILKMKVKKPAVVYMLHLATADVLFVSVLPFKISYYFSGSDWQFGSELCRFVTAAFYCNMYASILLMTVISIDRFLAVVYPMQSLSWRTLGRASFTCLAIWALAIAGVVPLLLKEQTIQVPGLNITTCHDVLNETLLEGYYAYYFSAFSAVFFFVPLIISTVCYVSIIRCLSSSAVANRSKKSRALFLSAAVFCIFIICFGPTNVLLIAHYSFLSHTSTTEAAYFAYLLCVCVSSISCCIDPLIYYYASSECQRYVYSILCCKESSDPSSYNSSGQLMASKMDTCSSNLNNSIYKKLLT
The data set can be described thus: Antagonist activity at human PAR1 expressed in Ga15-HEK293 cells assessed as reduction in PAR1 AP SFFLRR-NH2-induced cytosolic calcium incubated for 24 hrs by FLIPR - calcium mobilization assay. It is filed as functional, cell-based. An outline of the steps: (§3)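 HEK293/Gα15 cells stably expressing human PAR1, PAR2 or PAR4, seeded at 45,000 cells/well and grown for 24 h at 37 °C, 5% CO₂. Cells loaded with calcium dye for 60 min at 37 °C in the dark. Compounds diluted from DMSO in HBSS and preincubated in the dark at room temperature. Agonists: SFFLRR (PAR1), 2-furoyl-LIGRLO-NH₂ (PAR2), AYPGKF-NH₂ (PAR4). Fluorescence read on FLIPR; 10-point half-log curves; mean of ≥2 determinations.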
On the technique in general: A change in cytosolic calcium serves as a functional read-out for many receptors and channels.

In data set [5] the target is T2, Proteinase-activated receptor 2 (Homo sapiens, UniProt P55085).
T2 sequence (P55085 whole entry): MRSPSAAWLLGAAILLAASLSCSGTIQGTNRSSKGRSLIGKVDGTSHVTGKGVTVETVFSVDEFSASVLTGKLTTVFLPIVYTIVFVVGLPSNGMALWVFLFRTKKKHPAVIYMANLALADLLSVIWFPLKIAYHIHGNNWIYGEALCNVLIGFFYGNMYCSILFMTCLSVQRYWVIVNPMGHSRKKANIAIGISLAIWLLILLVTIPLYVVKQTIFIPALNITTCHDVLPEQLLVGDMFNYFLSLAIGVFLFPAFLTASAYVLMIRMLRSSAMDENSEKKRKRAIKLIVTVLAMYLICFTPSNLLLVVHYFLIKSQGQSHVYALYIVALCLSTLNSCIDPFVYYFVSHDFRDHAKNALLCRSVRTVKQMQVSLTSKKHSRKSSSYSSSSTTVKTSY
As to the kind of experiment: Antagonist activity at human PAR2 expressed in Ga15-HEK293 cells assessed as reduction in PAR2 AP 2-furoyl-LIGRLO-NH2-induced cytosolic calcium incubated for 24 hrs by FLIPR - calcium mobilization assay. It is filed as functional, cell-based. An outline of the steps: as §3

Data set [6] is described as follows: Metabolic stability in human liver microsomes assessed as intrinsic clearance incubated for 60 mins by LC-MS/MS analysis. It is filed as ADME, Microsome. Particulars: 1 h. Background: Liver microsomes are vesicles of endoplasmic reticulum, rich in cytochrome P450 enzymes.
Data set [7] concerns Platelet. The data set can be described thus: Antiplatelet activity against SFLLRN-NH2-induced human platelet in platelet rich plasma assessed as inhibition of platelet aggregation at 10 uM by photo-turbidimetry method. In kind it is functional, cell-based. An outline of the steps:
as §1

Data set [8] is described as follows: Metabolic stability in mouse liver microsomes assessed as intrinsic clearance incubated for 60 mins by LC-MS/MS analysis. Particulars: 1 h. It is filed as ADME, Microsome. An outline of the steps: (§4)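 Human, rat or mouse liver microsomes in potassium phosphate buffer at pH ~7.4, warmed to 37 °C with compound (DMSO stock diluted in acetonitrile). Reaction started with NADPH; no-NADPH negative controls. Aliquots taken at 0 and 60 min, quenched in ice-cold acetonitrile with internal standard, and parent measured by LC/MS/MS. t1/2 = 0.693/k from ln concentration vs time; CLint derived from t1/2. Triplicate; mean ± SD.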

For data set [9], the system named is Platelet. As to the kind of experiment: Antiplatelet activity against AYPGKF-NH2-induced human platelet in platelet rich plasma assessed as inhibition of platelet aggregation at 10 uM by photo-turbidimetry method. In kind it is functional, cell-based. The procedure, abridged:
as §1

Data set [10] can be described thus: Metabolic stability in rat liver microsomes assessed as half life incubated for 60 mins by LC-MS/MS analysis. In kind it is ADME, Microsome. An outline of the steps:
as §4

Data set [11] can be described thus: Cytotoxicity against HEK293T cells assessed as cell viability at 20 uM incubated for 48 hrs by CCK-8 assay. In kind it is cell-based, HEK-293T. Particulars: human, read-out: Activity. The procedure, abridged: as §2
(In general: Formazan colour is commonly taken as a measure of viable cells.)

Data set [12] is described as follows: Metabolic stability in rat liver microsomes assessed as intrinsic clearance incubated for 60 mins by LC-MS/MS analysis. In kind it is ADME, Microsome. Particulars: 1 h. The procedure, abridged: as §4
Data set [13] is described as follows: Metabolic stability in human liver microsomes assessed as half life incubated for 60 mins by LC-MS/MS analysis. In kind it is ADME, Microsome.
For data set [14], the target named is T3, Proteinase-activated receptor 4 (Homo sapiens, UniProt Q96RI0).
T3 sequence (Q96RI0 whole entry): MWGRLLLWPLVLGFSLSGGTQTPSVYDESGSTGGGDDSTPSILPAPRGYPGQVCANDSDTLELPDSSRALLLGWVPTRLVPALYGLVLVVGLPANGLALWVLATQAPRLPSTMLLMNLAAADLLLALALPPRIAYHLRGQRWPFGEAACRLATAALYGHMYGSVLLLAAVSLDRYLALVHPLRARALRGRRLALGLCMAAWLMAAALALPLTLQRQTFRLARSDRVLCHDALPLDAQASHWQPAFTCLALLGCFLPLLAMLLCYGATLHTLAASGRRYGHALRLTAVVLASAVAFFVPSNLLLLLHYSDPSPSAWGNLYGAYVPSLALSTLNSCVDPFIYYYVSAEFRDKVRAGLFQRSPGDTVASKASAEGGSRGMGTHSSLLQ
As to the kind of experiment: Antagonist activity at human PAR4 expressed in Ga15-HEK293 cells assessed as reduction in PAR4 AP AYPGKF-NH2-induced cytosolic calcium incubated for 24 hrs by FLIPR - calcium mobilization assay. In kind it is functional, cell-based. The procedure, abridged: as §3

Data set [15] in a line: Metabolic stability in mouse liver microsomes assessed as half life incubated for 60 mins by LC-MS/MS analysis. It is filed as ADME, Microsome. An outline of the steps:
as §4

Data set [16] has as its system Platelet. The data set can be described thus: Antiplatelet activity against U46619-induced human platelet aggregation in platelet in platelet rich plasma assessed as inhibition of platelet aggregation at 10 uM by photo-turbidimetry method. It is filed as functional, cell-based. An outline of the steps: as §1
The nature of data set [17]: Cytotoxicity against HEK293T cells assessed as cell viability at 10 uM incubated for 48 hrs by CCK-8 assay. Particulars: human, read-out: Activity. It is filed as cell-based, HEK-293T. The procedure, abridged:
as §2

The target in data set [18] is T4, Proteinase-activated receptor 4 (Homo sapiens) (UniProt Q96RI0).
T4 sequence (whole entry): T3 sequence (Q96RI0 whole entry)
As to the kind of experiment: Antagonist activity at PAR4 in human platelet-rich plasma assessed as inhibition of PAR4 AP AYPGKF-NH2-induced platelet aggregation at 0.2 uM by photo-turbidimetry assay relative to control. It is filed as functional. An outline of the steps:
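Human PRP from donated blood, spun at 160×g for 15 min, then adjusted to 3×10⁸/mL with PPP (2000×g, 15 min). Compound or saline vehicle preincubated with PRP for 5 min at 37 °C. Aggregation induced by AYPGKF-NH₂; maximal aggregation measured by light transmittance for 5 min. Percent inhibition at a single point; IC50 from ≥5 concentrations by curve fitting.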

As a reminder, the IC50 is the midpoint of a concentration-inhibition curve. As a reminder, the half-life is the time needed for the level to fall by half in the phase considered. As a reminder, the inhibition is the change of the read-out against control, counted positive when it falls.

As for `COc1cc(Cl)c2nc(-c3cc(C)cc4c(=O)n(C)cnc34)sc2c1`, the outcome in the data set with Platelet [1], in the data set on Platelet [3], with Platelet [7] and in the data set with Platelet [16] was inactive. Moreover, in [2], the viability at 48 h, 1 µM came out at 91.3%. The IC50 was above 3160 nM in data set [4], above 1000 nM in data set [5] and 0.53 nM in data set [14]. The CLH is 36.6 mL/min/g in [6], 19.3 mL/min/g in [8] and 78.1 mL/min/g in data set [12]. Also, in the data set with Platelet [9], the outcome was Active. In addition, the half-life in [10] was found to be 0.532 h; in data set [13], 0.71 h; in data set [15], 4.7 h. Besides, the viability at 48 h, 20 µM in data set [11] worked out at 59.3%. Also, the viability at 48 h, 10 µM in data set [17] was 73.7%.

In the case of `COc1cc(F)c2nc(-c3cc(C)cc4c(=O)n(C)cnc34)sc2c1`, the IC50 was above 3160 nM in data set [4], above 1000 nM in data set [5] and 3.2 nM in [14].

As for `Cc1cc(-c2nc3c(Cl)cc(OCCNS(=O)(=O)c4ccc(C(F)(F)F)cc4)cc3s2)c2ncn(C)c(=O)c2c1`, the outcome with Platelet [1], in the data set with Platelet [3], in the data set on Platelet [7] and in the data set on Platelet [16] was inactive. In [2], the viability at 48 h, 1 µM was 87.7%. Moreover, the values for the IC50 in data set [4], in data set [5] and in [14] were above 3160 nM, above 1000 nM and 1.2 nM, respectively. Further, the CLH in [6] is 3.51 mL/min/g; in data set [8], 12.8 mL/min/g; in [12], 7.73 mL/min/g. In addition, in the data set with Platelet [9], the outcome was Active. The half-life in data set [10] was found to be 5.38 h; in [13], 7.4 h; in [15] it was 7.13 h. The viability at 48 h, 20 µM in data set [11] is 61.8%. In addition, the viability at 48 h, 10 µM in data set [17] was found to be 76.8%.

As for `Cc1cc(-c2nc3c(s2)CCCC3)c2ncn(C)c(=O)c2c1`, the IC50 in [4] was above 3160 nM; in data set [5], above 1000 nM; in data set [14], 5.7 nM.

`CCc1cc(-c2nc3c(Cl)cc(OC)cc3s2)c2ncn(C)c(=O)c2c1`: the IC50 in [4] was above 3160 nM; in data set [5] it was above 1000 nM; in data set [14], 6.8 nM. In addition, the inhibition in data set [18] (filed as antagonist) was found to be 92.8%.

With `Cc1cc(-c2nccs2)c2ncn(C)c(=O)c2c1`, the inhibition in [18] turned out to be 7.1%.
